Measured values from ChEMBL document CHEMBL1156534, “Hemopressin is an inverse agonist of CB1 cannabinoid receptors” (Proc Natl Acad Sci U S A, 2007).
Calls of active or inactive are those of the source.

Legend:
[1] = molecular target: T1, Type-1 angiotensin II receptor (Homo sapiens) (UniProt P30556); assay: Antagonist activity at AT1 angiotensin receptor expressed in SKNSH cells assessed as blockade of angiotensin 2-induced increase in antibody recognition at 100 nM by ELISA relative to control; assay type: functional, cell-based; parameters: scale not given: the % may be the effect or the level left
T1 sequence (whole entry): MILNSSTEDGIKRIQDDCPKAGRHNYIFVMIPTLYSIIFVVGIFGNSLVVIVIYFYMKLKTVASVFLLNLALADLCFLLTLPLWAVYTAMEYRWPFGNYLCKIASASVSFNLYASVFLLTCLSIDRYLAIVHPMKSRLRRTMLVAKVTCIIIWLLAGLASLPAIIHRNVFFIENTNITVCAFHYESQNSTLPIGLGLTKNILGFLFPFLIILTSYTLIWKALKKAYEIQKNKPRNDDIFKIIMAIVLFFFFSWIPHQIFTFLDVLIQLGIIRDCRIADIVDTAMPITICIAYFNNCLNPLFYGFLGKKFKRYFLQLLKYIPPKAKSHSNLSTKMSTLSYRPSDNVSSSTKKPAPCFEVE

[2] = molecular target: Cannabinoid receptor 1 (Rattus norvegicus) (UniProt P20272); assay: Antagonist activity at Long-Evans rat striatal membrane CB1 receptor assessed as blockade of Hu210-induced increase in GTPgammaS binding; assay type: functional
Outline: (§1)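 Membranes (10 μg) came from striatum (CB1) or spleen (CB2). They were tested in GTPγS-binding or adenylyl cyclase assays with Hu-210 and test ligand (0–1 μM), or with Hu-210 curves with or without 10 μM peptide; a 1 μM single-point combination was also used. Mean ± SE of triplicates.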

[3] = molecular target: T1, Type-1 angiotensin II receptor (Homo sapiens); assay: Antagonist activity at AT1 angiotensin receptor expressed in SKNSH cells at 100 nM by ELISA relative to control; assay type: functional, cell-based; parameters: scale not given: the % may be the effect or the level left
[4] = molecular target: Cannabinoid receptor 1 (Homo sapiens) (UniProt P21554); assay: Antagonist activity at CB1 receptor expressed in HEK293 cells assessed as blockade of secreted alkaline phosphatase activity at 1 uM after 6 hrs relative to control; assay type: functional, cell-based
Outline: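 HEK-293 cells transfected with 5 μg pCRE-SeAP plus 1 μg Flag-tagged CB₁ or CB₂ receptor, 30,000 cells/well, serum-starved 16–18 h. Stimulated 6 h in serum-free medium with 10 μM forskolin and 100 nM agonist, without or with 1 μM test peptide. Supernatant diluted in pH 7.2 buffer, heated 65°C 20 min, then CSPD chemiluminescence read. Mean ± SEM, n = 6.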

[5] = molecular target: Delta-type opioid receptor (Homo sapiens) (UniProt P41143); assay: Antagonist activity at delta opioid receptor expressed in SKNSH cells assessed as blockade of deltorphin 2-induced increase in antibody recognition at 100 nM by ELISA relative to control; assay type: functional, cell-based; parameters: scale not given: the % may be the effect or the level left
Rattus norvegicus [6] = assay: Antihyperalgesic effects in Wistar rat assessed as reduction of carrageenan-induced paw pressure at 0.5 ug/kg, intrathecal after 3 hrs; assay type: functional, organism-based
Outline: (§2)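 Male Wistar rats (200 g) received carrageenan 200 μg/paw intraplantar in saline into the right hind paw. Peptide was given at the same time: intraplantar 10 μg/paw, intrathecal 0.5 or 5 μg/kg, or oral 50 or 100 μg/kg; saline-treated rats served as controls. Paw-pressure withdrawal threshold (force ramp 16 g/s) was read at 0 and 3 h. n = 6–8.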

[7] = molecular target: Beta-2 adrenergic receptor (Homo sapiens) (UniProt P07550); assay: Antagonist activity at beta2 adrenergic receptor expressed in SKNSH cells at 100 nM by ELISA relative to control; assay type: functional, cell-based; parameters: scale not given: the % may be the effect or the level left
[8] = molecular target: T2, B2 bradykinin receptor (Homo sapiens) (UniProt P30411); assay: Antagonist activity at B2 bradykinin receptor expressed in SKNSH cells assessed as blockade of bradykinin-induced increase in antibody recognition at 100 nM by ELISA; assay type: functional, cell-based; parameters: scale not given: the % may be the effect or the level left
T2 sequence (whole entry): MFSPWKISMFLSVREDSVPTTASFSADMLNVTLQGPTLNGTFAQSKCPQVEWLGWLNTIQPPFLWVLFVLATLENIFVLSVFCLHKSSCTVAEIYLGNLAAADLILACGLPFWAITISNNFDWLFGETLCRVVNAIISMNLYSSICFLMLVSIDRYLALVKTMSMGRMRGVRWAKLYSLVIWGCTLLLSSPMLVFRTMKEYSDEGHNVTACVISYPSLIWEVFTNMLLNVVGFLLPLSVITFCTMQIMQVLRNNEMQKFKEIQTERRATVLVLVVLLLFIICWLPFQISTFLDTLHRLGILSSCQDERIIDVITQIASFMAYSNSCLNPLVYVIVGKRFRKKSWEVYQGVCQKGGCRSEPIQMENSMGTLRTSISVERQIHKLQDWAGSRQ

[9] = molecular target: Cannabinoid receptor 2 (Homo sapiens) (UniProt P34972); assay: Antagonist activity at CB2 receptor expressed in Neuro 2A cells assessed as blockade of Hu210-mediated increase in number of neurite outgrowth at 10 uM after 16 hrs; assay type: functional, cell-based
Outline: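 Neuro 2A cells transfected with Flag-tagged CB1 or CB2 were exposed 16 h in 0.1% FBS medium to 100 nM Hu-210 with or without 10 μM peptide. The percentage of cells extending neurites was scored and normalized to untreated cells (100%). Mean ± SE of triplicate experiments.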

Rattus norvegicus [10] = assay: Antihyperalgesic effects in Wistar rat assessed as reduction of carrageenan-induced paw pressure at 10 ug/kg, intraplantar after 3 hrs; assay type: functional, organism-based; outline: as §2
[11] = molecular target: Beta-2 adrenergic receptor (Homo sapiens) (UniProt P07550); assay: Antagonist activity at beta2 adrenergic receptor expressed in HEK293 cells assessed as blockade of secreted alkaline phosphatase activity at 1 uM after 6 hrs relative to control; assay type: functional, cell-based
Outline: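 HEK-293 cells transiently co-transfected with pCRE-SeAP and a Flag-tagged receptor, 30,000 cells/well on poly-L-lysine. They were serum-starved 16–18 h, then exposed 6 h in serum-free medium to 10 μM forskolin (omitted for β2) plus the receptor agonist (100 nM), with or without peptide (1 μM). Heat-treated supernatant SeAP was read by CSPD chemiluminescence. Mean ± SEM, n = 6.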

[12] = molecular target: Cannabinoid receptor 1 (Rattus norvegicus) (UniProt P20272); assay: Antagonist activity at Long-Evans rat striatal membrane CB1 receptor assessed as blockade of Hu210-mediated decrease in adenylate cyclase activity; assay type: functional; outline: as §1
[13] = molecular target: Cannabinoid receptor 2 (Homo sapiens) (UniProt P34972); assay: Antagonist activity at CB2 receptor expressed in SKNSH cells at 100 nM by ELISA relative to control; assay type: functional, cell-based; parameters: scale not given: the % may be the effect or the level left

Sequence of Cannabinoid receptor 2 (Homo sapiens) (P34972 whole entry): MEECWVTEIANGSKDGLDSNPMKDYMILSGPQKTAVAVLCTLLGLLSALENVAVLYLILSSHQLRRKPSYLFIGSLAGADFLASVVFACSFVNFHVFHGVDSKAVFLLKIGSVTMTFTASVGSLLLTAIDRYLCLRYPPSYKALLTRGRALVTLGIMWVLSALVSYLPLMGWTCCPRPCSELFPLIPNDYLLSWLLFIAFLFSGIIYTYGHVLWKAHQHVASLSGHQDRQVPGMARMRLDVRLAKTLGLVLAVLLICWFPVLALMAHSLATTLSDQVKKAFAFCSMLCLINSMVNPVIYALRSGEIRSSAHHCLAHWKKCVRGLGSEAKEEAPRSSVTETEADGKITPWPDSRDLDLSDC
Sequence of Cannabinoid receptor 1 (Rattus norvegicus) (P20272 whole entry): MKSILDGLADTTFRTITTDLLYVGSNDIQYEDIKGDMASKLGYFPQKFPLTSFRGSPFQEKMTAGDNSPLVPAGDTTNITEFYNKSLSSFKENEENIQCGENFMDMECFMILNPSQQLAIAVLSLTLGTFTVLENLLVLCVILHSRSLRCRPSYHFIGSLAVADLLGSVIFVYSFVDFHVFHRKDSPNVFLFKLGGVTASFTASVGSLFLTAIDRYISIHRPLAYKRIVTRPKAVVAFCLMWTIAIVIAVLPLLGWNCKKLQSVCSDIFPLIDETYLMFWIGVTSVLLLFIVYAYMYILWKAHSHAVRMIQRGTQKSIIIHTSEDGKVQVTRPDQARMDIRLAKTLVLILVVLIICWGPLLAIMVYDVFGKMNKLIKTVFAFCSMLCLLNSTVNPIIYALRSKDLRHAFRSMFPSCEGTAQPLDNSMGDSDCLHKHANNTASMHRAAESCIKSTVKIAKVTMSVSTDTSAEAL
Sequence of Beta-2 adrenergic receptor (Homo sapiens) (P07550 whole entry, looked up): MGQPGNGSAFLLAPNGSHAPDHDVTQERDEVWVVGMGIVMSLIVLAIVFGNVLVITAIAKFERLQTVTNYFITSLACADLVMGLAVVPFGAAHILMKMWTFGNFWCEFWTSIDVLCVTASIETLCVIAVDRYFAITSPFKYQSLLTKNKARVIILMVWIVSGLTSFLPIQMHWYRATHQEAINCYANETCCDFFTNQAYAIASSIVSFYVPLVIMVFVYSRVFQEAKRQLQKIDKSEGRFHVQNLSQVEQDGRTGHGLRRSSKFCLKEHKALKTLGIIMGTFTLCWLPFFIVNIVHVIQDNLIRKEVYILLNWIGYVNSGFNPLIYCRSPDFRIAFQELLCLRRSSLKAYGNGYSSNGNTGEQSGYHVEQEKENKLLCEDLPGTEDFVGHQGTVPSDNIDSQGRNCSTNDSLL
Sequence of Delta-type opioid receptor (Homo sapiens) (P41143 whole entry): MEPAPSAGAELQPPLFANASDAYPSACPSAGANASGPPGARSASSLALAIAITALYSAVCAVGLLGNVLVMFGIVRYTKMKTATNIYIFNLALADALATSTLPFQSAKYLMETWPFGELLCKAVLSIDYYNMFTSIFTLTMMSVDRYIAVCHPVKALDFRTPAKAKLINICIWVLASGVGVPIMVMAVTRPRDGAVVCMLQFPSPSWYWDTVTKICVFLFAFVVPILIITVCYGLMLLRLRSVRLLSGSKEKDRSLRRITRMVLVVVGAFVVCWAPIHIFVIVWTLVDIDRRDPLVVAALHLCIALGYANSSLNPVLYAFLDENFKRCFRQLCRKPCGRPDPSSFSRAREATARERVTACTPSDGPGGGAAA
Sequence of Cannabinoid receptor 1 (Homo sapiens) (P21554 whole entry): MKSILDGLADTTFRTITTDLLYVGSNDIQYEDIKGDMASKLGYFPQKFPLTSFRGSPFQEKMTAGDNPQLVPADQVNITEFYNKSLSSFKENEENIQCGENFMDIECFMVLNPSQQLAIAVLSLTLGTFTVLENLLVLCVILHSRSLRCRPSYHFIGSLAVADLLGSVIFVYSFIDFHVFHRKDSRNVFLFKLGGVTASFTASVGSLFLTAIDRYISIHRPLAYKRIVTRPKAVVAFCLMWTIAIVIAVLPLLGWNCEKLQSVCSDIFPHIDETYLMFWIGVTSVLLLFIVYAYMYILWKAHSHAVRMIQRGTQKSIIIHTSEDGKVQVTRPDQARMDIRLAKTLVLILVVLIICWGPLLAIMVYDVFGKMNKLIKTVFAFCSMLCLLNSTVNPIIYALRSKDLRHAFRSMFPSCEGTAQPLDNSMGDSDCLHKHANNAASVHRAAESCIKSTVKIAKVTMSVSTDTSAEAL

For `CC(C)C[C@H](NC(=O)[C@H](Cc1ccccc1)NC(=O)[C@H](CCCCN)NC(=O)[C@H](Cc1ccccc1)NC(=O)[C@H](CC(N)=O)NC(=O)[C@@H](NC(=O)[C@@H]1CCCN1)C(C)C)C(=O)N[C@@H](CO)C(=O)N[C@@H](Cc1cnc[nH]1)C(=O)O` [HEMOPRESSIN], the Activity [1] was 140%, the Activity [2] was “Active” and the Activity [3] was 110%. The Activity [4] was 1.15, the Activity [5] was 131% and the Activity (Rattus norvegicus [6]) was “Active”. The Activity [7] was 104%, the Activity [8] was 149% and the Activity [9] was “inactive”. For the same compound, the Activity (Rattus norvegicus [10]) was “Active”, the Activity [11] was 0.96 and the Activity [12] was “Active”. It also gave an Activity [13] of 103%.
